Reference: ChEMBL document CHEMBL5131576, “Turning the Other Cheek: Influence of the cis-Tetrafluorocyclohexyl Motif on Physicochemical and Metabolic Properties” (ACS Med Chem Lett, 2022)
Values after ≈ are worked out from the molar mass of the structure shown.

Assay: Kinetic solubility of the compound
Format: physicochemical
Details: not given

**Q.** Which Kinetic_solubility does the source give for NS(=O)(=O)c1cccc(-c2ccc(C3CCCCC3)cc2)c1 here?
**A.** Soluble

**Q.** With CN1CCC(c2ccc(-c3ccc(C4CCCCC4)cc3)cn2)CC1 as the molecule, how does the Kinetic_solubility read?
**A.** Soluble

**Q.** With O=C(Nc1ccc([C@H]2[C@@H](F)[C@@H](F)C[C@@H](F)[C@H]2F)cc1)c1cn[nH]c1 as the molecule, how does the solubility kinetic read?
**A.** 136 µM (≈ 46.4 µg/mL)

**Q.** Which Kinetic_solubility does the source give for O=C(Nc1ccc(C2CCCCC2)cc1)c1cn[nH]c1 here?
**A.** < 1 µM

**Q.** For O=C(CC1CCOCC1)Nc1ccc(C2CCCCC2)cc1, which Kinetic_solubility is on record?
**A.** < 1 µM

**Q.** With O=C(Cc1cccnc1)Nc1ccc(C2CCCCC2)cc1 as the molecule, how does the Kinetic_solubility read?
**A.** < 1 µM

**Q.** Which Kinetic_solubility does the source give for CN1CCN(C(=O)c2ccc(C3CCCCC3)cc2)CC1 here?
**A.** Soluble

**Q.** With O=C(COCC(F)F)Nc1ccc(C2CCCCC2)cc1 as the molecule, how does the Kinetic_solubility read?
**A.** < 1 µM

**Q.** Which Kinetic_solubility does the source give for O=C(c1ccc(C2CCCCC2)cc1)N1CC(O)C1 here?
**A.** Soluble

**Q.** With CN1CCN(C(=O)c2ccc(C3CCCCC3)cc2)CC1=O as the molecule, how does the Kinetic_solubility read?
**A.** Soluble

**Q.** With c1ncc(-c2ccc(C3CCCCC3)cc2)cn1 as the molecule, how does the Kinetic_solubility read?
**A.** Soluble

**Q.** For O=C(Nc1ccc(C2CCCCC2)cc1)[C@H]1CC1(F)F, which Kinetic_solubility is on record?
**A.** < 1 µM

Assay: Permeability across apical to basolateral side in MDCK cells pgp knock out incubated up to 180 mins by LC_MS/MS analysis
Format: ADME, cell-based, Canis lupus familiaris
Details: dog, read-out: permeability
In short: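 MDCK cells with the endogenously expressed canine MDR1 gene knocked out; transport measured in the apical-to-basolateral direction; apparent permeability reported in 10^-6 cm/s.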

**Q.** Which Papp A→B at 3 h does the source give for CN1CCN(C(=O)c2ccc([C@H]3[C@@H](F)[C@@H](F)C[C@@H](F)[C@H]3F)cc2)CC1 here?
**A.** 18.6 ×10⁻⁶ cm/s

**Q.** With O=C(NCC1CCOCC1)c1ccc([C@H]2[C@@H](F)[C@@H](F)C[C@@H](F)[C@H]2F)cc1 as the molecule, how does the Papp A→B at 3 h read?
**A.** 20.3 ×10⁻⁶ cm/s

**Q.** For CC(C(=O)Nc1ccc(C2CCCCC2)cc1)n1cncn1 (configuration not stated), which Papp A→B at 3 h is on record?
**A.** 29.5 ×10⁻⁶ cm/s

**Q.** Which Papp A→B at 3 h does the source give for CN(CCC#N)C(=O)c1ccc([C@H]2[C@@H](F)[C@@H](F)C[C@@H](F)[C@H]2F)cc1 here?
**A.** 8.1 ×10⁻⁶ cm/s

**Q.** With CN(C)CCC(=O)Nc1ccc([C@H]2[C@@H](F)[C@@H](F)C[C@@H](F)[C@H]2F)cc1 as the molecule, how does the Papp A→B at 3 h read?
**A.** 3.7 ×10⁻⁶ cm/s

**Q.** With O=C(Cn1ccnc1)Nc1ccc(C2CCCCC2)cc1 as the molecule, how does the Papp A→B at 3 h read?
**A.** 11.1 ×10⁻⁶ cm/s

**Q.** With O=C(c1ccc([C@H]2[C@@H](F)[C@@H](F)C[C@@H](F)[C@H]2F)cc1)N1CC(O)C1 as the molecule, how does the Papp A→B at 3 h read?
**A.** 6.7 ×10⁻⁶ cm/s

**Q.** Which Papp A→B at 3 h does the source give for O=C(Cc1cccnc1)Nc1ccc([C@H]2[C@@H](F)[C@@H](F)C[C@@H](F)[C@H]2F)cc1 here?
**A.** 15 ×10⁻⁶ cm/s

**Q.** For N#CCC(=O)Nc1ccc([C@H]2[C@@H](F)[C@@H](F)C[C@@H](F)[C@H]2F)cc1, which Papp A→B at 3 h is on record?
**A.** 16 ×10⁻⁶ cm/s

**Q.** For O=C(NCc1cc[nH]n1)c1ccc([C@H]2[C@@H](F)[C@@H](F)C[C@@H](F)[C@H]2F)cc1, which Papp A→B at 3 h is on record?
**A.** 2.1 ×10⁻⁶ cm/s

**Q.** Which Papp A→B at 3 h does the source give for COCCN(C)C(=O)c1ccc([C@H]2[C@@H](F)[C@@H](F)C[C@@H](F)[C@H]2F)cc1 here?
**A.** 9.4 ×10⁻⁶ cm/s

**Q.** Which Papp A→B at 3 h does the source give for COCCN(C)C(=O)c1ccc(C2CCCCC2)cc1 here?
**A.** 9.4 ×10⁻⁶ cm/s

**Q.** For CC(C(=O)Nc1ccc([C@H]2[C@@H](F)[C@@H](F)C[C@@H](F)[C@H]2F)cc1)n1cncn1 (some centres not stated), which Papp A→B at 3 h is on record?
**A.** 5.5 ×10⁻⁶ cm/s

**Q.** Which Papp A→B at 3 h does the source give for O=C(NCCc1cccnc1)c1ccc(C2CCCCC2)cc1 here?
**A.** 23 ×10⁻⁶ cm/s

**Q.** Which Papp A→B at 3 h does the source give for O=C(Cc1cccnc1)Nc1ccc(C2CCCCC2)cc1 here?
**A.** 19.9 ×10⁻⁶ cm/s

**Q.** For CN(Cc1cccnc1)C(=O)c1ccc(C2CCCCC2)cc1, which Papp A→B at 3 h is on record?
**A.** 12.1 ×10⁻⁶ cm/s

**Q.** Which Papp A→B at 3 h does the source give for CN1CCN(C(=O)c2ccc([C@H]3[C@@H](F)[C@@H](F)C[C@@H](F)[C@H]3F)cc2)CC1=O here?
**A.** 4.5 ×10⁻⁶ cm/s

**Q.** Which Papp A→B at 3 h does the source give for COCCC(=O)Nc1ccc([C@H]2[C@@H](F)[C@@H](F)C[C@@H](F)[C@H]2F)cc1 here?
**A.** 18.1 ×10⁻⁶ cm/s

**Q.** For CN(CCC#N)C(=O)c1ccc(C2CCCCC2)cc1, which Papp A→B at 3 h is on record?
**A.** 18.7 ×10⁻⁶ cm/s

**Q.** With COCCC(=O)Nc1ccc(C2CCCCC2)cc1 as the molecule, how does the Papp A→B at 3 h read?
**A.** 22.2 ×10⁻⁶ cm/s

**Q.** Which Papp A→B at 3 h does the source give for CN1CCN(C(=O)c2ccc(C3CCCCC3)cc2)CC1 here?
**A.** 20.3 ×10⁻⁶ cm/s

**Q.** With O=C(c1ccc(C2CCCCC2)cc1)N1CC(O)C1 as the molecule, how does the Papp A→B at 3 h read?
**A.** 26 ×10⁻⁶ cm/s

**Q.** For CC(=O)N1CC(C(=O)Nc2ccc([C@H]3[C@@H](F)[C@@H](F)C[C@@H](F)[C@H]3F)cc2)C1, which Papp A→B at 3 h is on record?
**A.** 0.6 ×10⁻⁶ cm/s

**Q.** With O=C(NCCN1CCCC1=O)c1ccc(C2CCCCC2)cc1 as the molecule, how does the Papp A→B at 3 h read?
**A.** 15.5 ×10⁻⁶ cm/s

**Q.** For CC(=O)N1CC(C(=O)Nc2ccc(C3CCCCC3)cc2)C1, which Papp A→B at 3 h is on record?
**A.** 18.7 ×10⁻⁶ cm/s

**Q.** With CN(C)CCC(=O)Nc1ccc(C2CCCCC2)cc1 as the molecule, how does the Papp A→B at 3 h read?
**A.** 10.8 ×10⁻⁶ cm/s

**Q.** Which Papp A→B at 3 h does the source give for CN1CCN(C(=O)c2ccc(C3CCCCC3)cc2)CC1=O here?
**A.** 10.9 ×10⁻⁶ cm/s

**Q.** For CN(Cc1cccnc1)C(=O)c1ccc([C@H]2[C@@H](F)[C@@H](F)C[C@@H](F)[C@H]2F)cc1, which Papp A→B at 3 h is on record?
**A.** 16.3 ×10⁻⁶ cm/s

**Q.** Which Papp A→B at 3 h does the source give for NC(=O)CCNC(=O)c1ccc(C2CCCCC2)cc1 here?
**A.** 14.7 ×10⁻⁶ cm/s

**Q.** Which Papp A→B at 3 h does the source give for O=C(NCC1CCOCC1)c1ccc(C2CCCCC2)cc1 here?
**A.** 35.9 ×10⁻⁶ cm/s

**Q.** For O=C(NCc1cc[nH]n1)c1ccc(C2CCCCC2)cc1, which Papp A→B at 3 h is on record?
**A.** 16.7 ×10⁻⁶ cm/s

**Q.** Which Papp A→B at 3 h does the source give for N#CCC(=O)Nc1ccc(C2CCCCC2)cc1 here?
**A.** 18.6 ×10⁻⁶ cm/s

**Q.** With NC(=O)CCNC(=O)c1ccc([C@H]2[C@@H](F)[C@@H](F)C[C@@H](F)[C@H]2F)cc1 as the molecule, how does the Papp A→B at 3 h read?
**A.** 0.4 ×10⁻⁶ cm/s

**Q.** For O=C(NCCN1CCCC1=O)c1ccc([C@H]2[C@@H](F)[C@@H](F)C[C@@H](F)[C@H]2F)cc1, which Papp A→B at 3 h is on record?
**A.** 3.5 ×10⁻⁶ cm/s

**Q.** For O=C(Cn1ccnc1)Nc1ccc([C@H]2[C@@H](F)[C@@H](F)C[C@@H](F)[C@H]2F)cc1, which Papp A→B at 3 h is on record?
**A.** 0.9 ×10⁻⁶ cm/s
